Results of several laboratories.
Lines come from different studies, so protocols differ.
APLNR: Apelin receptor (APLNR, Homo sapiens, UniProt P35414)

| SMILES | target | read-out | action | method | pH | measurement | result |
| --- | --- | --- | --- | --- | --- | --- | --- |
| CCCCCc1cc(O)c(C/C=C(\C)CCC=C(C)C)c(O)c1 | Sucrase-isomaltase, intestinal (Si, Rattus norvegicus, UniProt P23739) | enzyme activity | inhibitor | absorbance |  | IC50 | 620 µM |
| CC[C@H](C)[C@H](NC(=O)[C@@H](N)CCC(=O)O)C(=O)N[C@@H](C)C(=O)N1CCC[C@H]1C(=O)N[C@H](C(=O)N[C@@H](CC(C)C)C(=O)N[C@@H](Cc1c[nH]cn1)C(=O)N[C@@H](CO)C(=O)N[C@H](C(=O)O)[C@@H](C)OP(=O)(O)O)C(C)C | Serine/threonine-protein kinase PLK4 (PLK4, Homo sapiens, UniProt O00444) | binding |  | MST | pH 8 | Kd | 0.0229 µM |
| Clc1ccc(C(c2ccccc2Cl)C(Cl)(Cl)Cl)cc1 (stereo not shown) | Glucocorticoid receptor (NR3C1, Homo sapiens, UniProt P04150) | ligand displacement |  |  |  | IC50 | 2.72 µM |
| CC[C@H](C)[C@H](NC(=O)[C@H](CO)NC(=O)[C@H](Cc1c[nH]cn1)NC(=O)[C@H](Cc1ccccc1)NC(=O)[C@H](CCCCN)NC(=O)[C@H](CCCCN)NC(=O)[C@H](CS)NC(=O)[C@H](CC(C)C)NC(=O)[C@H](CCC(=O)O)NC(=O)[C@@H]1CCCN1C(=O)[C@@H](N)CO)C(=O)N1CCC[C@H]1C(=O)N[C@@H](CC(C)C)C(=O)N[C@@H](Cc1ccccc1)C(=O)N1CCC[C@H]1C(=O)O | APLNR | calcium signal | agonist | fluorescence |  | EC50 | 0.127 µM |
| CC(C)(c1ccc(O)cc1)c1ccc(C(C)(C)c2ccc(O)cc2)cc1 | Estrogen receptor (ESR1, Homo sapiens, UniProt P03372) | reporter gene | antagonist | luciferase |  | IC50 | 2.9 µM |
| CC(C)C[C@@H]1NC(=O)[C@H](CCCNC(=N)N)NC(=O)[C@@H]2CCCN2C(=O)[C@H](CCCNC(=N)N)NC(=O)[C@@H](NC(=O)[C@H](Cc2c[nH]cn2)NC(=O)[C@H](CCCCN)NC(=O)[C@@H]2CSSC[C@H](N)C(=O)N[C@@H](CCCNC(=N)N)C(=O)N3CCC[C@H]3C(=O)N[C@@H](CCCNC(=N)N)C(=O)N[C@@H](CC(C)C)C(=O)N2)CSSC[C@@H](C(=O)O)NC1=O | APLNR | β-arrestin recruitment | antagonist |  |  | IC50 | 10.1 µM |
| CC[C@H](C)[C@H](NC(=O)[C@H](CCCCN)NC(=O)[C@H](CCCCN)NC(=O)[C@H](C)NC(=O)[C@H](C)NC(=O)[C@@H](NC(=O)[C@H](CCCNC(=N)N)NC(=O)[C@H](CCSC)NC(=O)[C@H](CCC(N)=O)NC(=O)[C@H](CCC(=O)O)NC(=O)[C@H](CCCCN)NC(=O)[C@@H](N)CO)[C@@H](C)CC)C(=O)NCC(=O)N[C@@H](CC(C)C)C(=O)N[C@@H](CC(C)C)C(=O)N[C@@H](CCC(=O)O)C(=O)O | APLNR | calcium signal | antagonist | fluorescence |  | IC50 | 20.3 µM |
| C[C@H](CCCOS(=O)(=O)O)[C@H]1CC[C@H]2[C@@H]3CC[C@H]4C[C@@H](O)CC[C@]4(C)[C@H]3CC[C@]12C | cGMP-inhibited 3',5'-cyclic phosphodiesterase 3A (PDE3A, Homo sapiens, UniProt Q14432) | enzyme activity | inhibitor |  |  | IC50 | 7.05 µM |
| CC[C@H](C)[C@H](NC(=O)[C@@H]1CCCN1C(=O)[C@H](CC(C)C)NC(=O)[C@H](CO)NC(=O)[C@H](Cc1c[nH]cn1)NC(=O)[C@H](CC(C)C)NC(=O)[C@H](CC(C)C)NC(=O)[C@H](CCC(=O)O)NC(=O)[C@H](CS)NC(=O)[C@H](CC(C)C)NC(=O)[C@@H]1CCCN1C(=O)[C@H](CO)NC(=O)[C@@H](N)CCCNC(=N)N)C(=O)N[C@@H](Cc1ccccc1)C(=O)N1CCC[C@H]1C(=O)O | APLNR | calcium signal | agonist | fluorescence |  | EC50 | 1.08 µM |
| COc1cc2c(cc1OC)CN(CCc1ccc(NC(=O)c3cccc4c(=O)c5cccc(OC)c5[nH]c34)cc1)CC2 | Alpha-2C adrenergic receptor (ADRA2C, Homo sapiens, UniProt P18825) | cell-free assay |  |  |  | Ki | 0.15 µM |
